Measurements as given in ChEMBL document CHEMBL4393681, “The identification of naturally occurring labdane diterpenoid calcaratarin D as a potential anti-inflammatory agent” (Eur J Med Chem, 2019).

Legend:
[1] = Cytotoxicity against mouse RAW264.7 cells assessed as cell viability at 20 uM incubated for 18 hrs by celltiter-glo luminescent assay relative to control; assay type: cell-based; conditions: read-out: Activity
Method in brief: (§1)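 Non-stimulated RAW264.7 cells were exposed to 0.1, 1, 5 and 20 µM compound from 100 mM DMSO stocks. Percent viability is the mean of three separate experiments with triplicate samples.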

RAW264.7 [2] = test: Anti-inflammatory activity in mouse RAW264.7 cells assessed as inhibition of LPS-induced IL-6 production at 0.1 uM pretreated for 1 hr followed by LPS stimulation and measured after 18 hrs by ELISA relative to control; assay type: functional; set-up: scale not given: the % may be the effect or the level left
Method in brief: (§2)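 DMSO stocks (100 mM) were tested at 0.1, 1, 5 and 20 µM on LPS-stimulated RAW264.7 cells, with dexamethasone 1 µM as positive control. Secreted TNF-α or IL-6 was normalized to the percentage of viable LPS-stimulated cells at each concentration. Mean of three separate experiments, each in triplicate.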

RAW264.7 [3] = test: Anti-inflammatory activity in mouse RAW264.7 cells assessed as inhibition of LPS-induced TNFalpha production at 0.1 uM pretreated for 1 hr followed by LPS stimulation and measured after 18 hrs by ELISA relative to control; assay type: functional; set-up: scale not given: the % may be the effect or the level left; method in brief: as §2
RAW264.7 [4] = test: Anti-inflammatory activity in mouse RAW264.7 cells assessed as inhibition of LPS-induced IL-6 production at 5 uM pretreated for 1 hr followed by LPS stimulation and measured after 18 hrs by ELISA relative to control; assay type: functional; set-up: scale not given: the % may be the effect or the level left; method in brief: as §2
RAW264.7 [5] = test: Anti-inflammatory activity in mouse RAW264.7 cells assessed as inhibition of LPS-induced IL-6 production at 1 uM pretreated for 1 hr followed by LPS stimulation and measured after 18 hrs by ELISA relative to control; assay type: functional; set-up: scale not given: the % may be the effect or the level left; method in brief: as §2
RAW264.7 [6] = test: Anti-inflammatory activity in mouse RAW264.7 cells assessed as inhibition of LPS-induced IL-6 production at 20 uM pretreated for 1 hr followed by LPS stimulation and measured after 18 hrs by ELISA relative to control; assay type: functional; set-up: scale not given: the % may be the effect or the level left; method in brief: as §2
[7] = Cytotoxicity against mouse RAW264.7 cells assessed as cell viability at 1 uM incubated for 18 hrs by celltiter-glo luminescent assay relative to control; assay type: cell-based; conditions: read-out: Activity; method in brief: as §1
[8] = Cytotoxicity against mouse RAW264.7 cells assessed as cell viability at 5 uM incubated for 18 hrs by celltiter-glo luminescent assay relative to control; assay type: cell-based; conditions: read-out: Activity; method in brief: as §1
RAW264.7 [9] = test: Anti-inflammatory activity in mouse RAW264.7 cells assessed as inhibition of LPS-induced TNFalpha production at 5 uM pretreated for 1 hr followed by LPS stimulation and measured after 18 hrs by ELISA relative to control; assay type: functional; set-up: scale not given: the % may be the effect or the level left; method in brief: as §2
RAW264.7 [10] = test: Anti-inflammatory activity in mouse RAW264.7 cells assessed as inhibition of LPS-induced TNFalpha production at 1 uM pretreated for 1 hr followed by LPS stimulation and measured after 18 hrs by ELISA relative to control; assay type: functional; set-up: scale not given: the % may be the effect or the level left; method in brief: as §2
RAW264.7 [11] = test: Anti-inflammatory activity in mouse RAW264.7 cells assessed as inhibition of LPS-induced TNFalpha production at 20 uM pretreated for 1 hr followed by LPS stimulation and measured after 18 hrs by ELISA relative to control; assay type: functional; set-up: scale not given: the % may be the effect or the level left; method in brief: as §2
[12] = Cytotoxicity against mouse RAW264.7 cells assessed as cell viability at 0.1 uM incubated for 18 hrs by celltiter-glo luminescent assay relative to control; assay type: cell-based; conditions: read-out: Activity; method in brief: as §1

Row | Structure (SMILES) | viability at 18 h, 20 µM [1] | Activity (RAW264.7 [2]) | Activity (RAW264.7 [3]) | Activity (RAW264.7 [4]) | Activity (RAW264.7 [5]) | Activity (RAW264.7 [6]) | viability at 18 h, 1 µM [7] | viability at 18 h, 5 µM [8] | Activity (RAW264.7 [9]) | Activity (RAW264.7 [10]) | Activity (RAW264.7 [11]) | viability at 18 h, 0.1 µM [12]
1 | C=C1CC[C@H]2C(C)(C)CCC[C@]2(C)[C@H]1C/C=C1\C=COC1=O | 82.6% | 99% | 94.1% | 85.9% | 99.6% | 61.5% | 97.7% | 90.8% | 53.6% | 84.6% | 26.6% | 102%
2 | C=C1CC[C@H]2C(C)(C)CCC[C@]2(C)[C@H]1C/C=C1\CC(OC)OC1=O (stereo not given in full) | 100% | 101% | 104.7% | 70% | 79.1% | 59.9% | 102% | 101% | 44.7% | 77.7% | 27.5% | 102%
3 | CC1(C)CCC[C@@]2(C)[C@H]1CC[C@]1(CO1)[C@@H]2C/C=C1\CCOC1=O | 85.7% | 102.3% | 100.3% | 81.4% | 92.3% | 63.9% | 97.6% | 95.1% | 55.6% | 88.3% | 33.1% | 97.8%
4 | C=C1CC[C@H]2C(C)(C)CCC[C@]2(C)[C@H]1C/C=C1\C(=O)OC[C@H]1O | 47.5% | 100.7% | 98.7% | 32.2% | 76.9% | 10.1% | 95.5% | 81.7% | 17.5% | 71.6% | 4.8% | 100%
5 | C=C1CC[C@H]2C(C)(C)CCC[C@]2(C)[C@H]1C/C=C1\CC(OCC)OC1=O (stereo not given in full) | 96.3% | 102.3% | 101.6% | 95.9% | 100.3% | 80.9% | 100% | 94.9% | 65.3% | 86.8% | 48.1% | 102%
6 | C=C1CC[C@H]2C(C)(C)CCC[C@]2(C)[C@H]1C/C=C(\CCO)C(=O)O | 87.6% | 106% | 104.7% | 79.9% | 88.3% | 63.5% | 99.2% | 96.6% | 60.7% | 80.7% | 50.2% | 102%
7 | C=C1CC[C@H]2C(C)(C)CCC[C@]2(C)[C@H]1CC=O | 91.9% | 100% | 104% | 93% | 95% | 72.8% | 101% | 101% | 73.7% | 91.7% | 48.5% | 100%
8 | C=C1CC[C@H]2C(C)(C)CCC[C@]2(C)[C@H]1/C=C/C1=CCOC1=O [VILLOSIN] | 59% | 98.4% | 80.4% | 101.5% | 87.6% | 170.1% | 105% | 103% | 74.6% | 86.6% | 133.5% | 104%
9 | C=C1CC[C@H]2C(C)(C)CCC[C@]2(C)[C@H]1C/C=C1\CC(O)OC1=O (stereo not given in full) | 79% | 99.1% | 100.2% | 64% | 82.4% | 59.4% | 92.7% | 86.3% | 81.9% | 89.6% | 71.1% | 102%
10 | C=C1CC[C@H]2C(C)(C)CCC[C@]2(C)[C@H]1C[C@H](O)[C@H]1C(=O)OC[C@H]1O | 98.3% | 104.6% | 111.1% | 104.3% | 101.7% | 71.8% | 106% | 107% | 109.5% | 108.6% | 86.8% | 108%
11 | CC1(C)CCC[C@]2(C)[C@H]3CC(=O)O[C@]3(C)CC[C@@H]12 | 95.9% | 94.6% | 104.8% | 93.8% | 100.3% | 89.7% | 96.6% | 97.2% | 79.9% | 101% | 63.9% | 99.3%
12 | C=C1CC[C@H]2C(C)(C)CCC[C@]2(C)[C@H]1C/C=C1\CCOC1=O | 100% | 103% | 104.4% | 83.9% | 93.9% | 76.3% | 107% | 102% | 73.1% | 94.6% | 52.6% | 103%
13 | C=C1CC[C@H]2C(C)(C)CCC[C@]2(C)[C@H]1C/C=C1/CCOC1=O | 85% | 101.5% | 99.8% | 85.6% | 94.1% | 64.8% | 101% | 95.4% | 69.9% | 81.8% | 48% | 103%
14 | C=C1CC[C@H]2C(C)(C)CCC[C@]2(C)[C@H]1C[C@@H](O)C1=CCOC1=O [CURCUCOMOSIN C] | 91.9% | 100.6% | 112% | 75.6% | 84% | 47.1% | 111% | 108% | 79.3% | 101.5% | 33.4% | 109%
15 | CC1(C)CCC[C@@]2(C)[C@H]1CC[C@@]1(CO1)[C@@H]2C/C=C1\CCOC1=O | 80.4% | 101.6% | 114.8% | 35.2% | 79.7% | 22.3% | 97% | 90.9% | 48.4% | 88.6% | 20.5% | 101%
